Results: ChEMBL document CHEMBL1139250, “2,6,9-Trisubstituted purine derivatives as protein A mimetics for the treatment of autoimmune diseases” (Bioorg Med Chem Lett, 2009)
pIC50: −log10 of the molar value. Activity calls are given as the source filed them. No cut-off for these calls is given here.

test system: Mus musculus; experiment: Effect on oxazolone-induced delayed type hypersensitivity in mouse assessed as ear thickness at 50 mg/kg, iv after 7 days challenged with oxazolone on day 3; type: functional
How it was run: (§1)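 Mice dosed intravenously with vehicle or test compound at 50 mg/kg on days 0, 1 and 2. Oxazolone (50 ll) applied to the right ear surface, first challenge day 3, second day 10. Ear thickness measured days 4–7 and 11–14; redness and crust formation also observed. Mice sacrificed day 14.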

Row | SMILES | Activity [mm]
1 | CN(Cc1cnc2nc(N)nc(N)c2n1)c1ccc(C(=O)N[C@@H](CCC(=O)O)C(=O)O)cc1 [METHOTREXATE] | 0.17
2 | Nc1ccc(CCn2cnc3c(Nc4cccc(N)c4)ncnc32)cc1 | 0.19

test system: Rattus norvegicus; experiment: Reduction in synovitis damage in Freund's adjuvant-induced arthritis Lewis rat model at 25 mg/kg, iv after 21 days relative to control; type: functional; design: scale not given: the % may be the effect or the level left
How it was run: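 Female Lewis rats; arthritis induced by footpad injection of lyophilized Mycobacterium butyricum in mineral oil, monitored for 3 weeks. Intravenous dosing on days −3, −2, −1 pre-adjuvant and days 10, 11, 12 post-adjuvant; body weight recorded. Arthritis (inflammatory) index derived from joint circumference in mm via a geometric formula; incidence and severity scored.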

Row | SMILES | Activity [%]
3 | CN(Cc1cnc2nc(N)nc(N)c2n1)c1ccc(C(=O)N[C@@H](CCC(=O)O)C(=O)O)cc1 [METHOTREXATE] | 20
4 | Nc1ccc(CCn2cnc3c(Nc4cccc(N)c4)ncnc32)cc1 | 25

test system: Mus musculus; experiment: Effect on oxazolone-induced delayed type hypersensitivity in mouse assessed as ear thickness at 50 or 150 mg/kg, po after 14 days challenged with oxazolone on day 10; type: functional, organism-based; design: dose 150 mg/kg
How it was run: (§2)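 Oxazolone DTH protocol: 50 ll oxazolone applied to the right ear surface, challenged day 3 and day 10. Ear thickness measured days 4–7 and 11–14. Compound given orally at 50 or 150 mg/kg daily from day 0 to day 13. Hydrocortisone served as comparator.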

Row | SMILES | Activity
5 | Nc1ccc(CCn2cnc3c(Nc4cccc(N)c4)ncnc32)cc1 | Active

test system: Mus musculus; experiment: Effect on oxazolone-induced delayed type hypersensitivity in mouse assessed as ear thickness at 50 or 150 mg/kg, po after 7 days challenged with oxazolone on day 3; type: functional, organism-based; design: dose 150 mg/kg; how it was run: as §2

Row | SMILES | Activity
6 | Nc1ccc(CCn2cnc3c(Nc4cccc(N)c4)ncnc32)cc1 | Active

molecular target: not listed separately; experiment: (§3) Displacement of protein A from human IgG antibody by competitive ELISA
How it was run: (§4)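 Competitive ELISA in which test compounds compete with protein A for binding to human IgG; IC50 determined in PBS.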

Row | SMILES | pIC50
7 | Cc1ccc(CCn2cnc3c(Nc4cccc(N)c4)ncnc32)cc1 | 5.82
8 | Nc1cccc(Nc2ncnc3c2ncn3CCCOc2ccccc2)c1 | 6.22
9 | Nc1cccc(Nc2ncnc3c2ncn3Cc2ccc(Cl)cc2)c1 | 6.30
10 | Nc1cccc(Nc2ncnc3c2ncn3CCc2ccc(Cl)cc2)c1 | 5.44
11 | Nc1cccc(Nc2ncnc3c2ncn3CCOc2ccccc2)c1 | 6.70
12 | Nc1cccc(Nc2ncnc3c2ncn3CCc2ccc(F)cc2)c1 | 6.22
13 | Nc1cccc(Nc2ncnc3c2ncn3CC2CC2)c1 | 6.40
14 | Nc1cccc(Nc2ncnc3c2ncn3Cc2cccc(Cl)c2)c1 | 6.40
15 | Nc1cccc(Nc2ncnc3c2ncn3CCOc2ccc(F)cc2)c1 | 6.52
16 | Nc1cccc(Nc2ncnc3c2ncn3CCOc2ccc(Cl)cc2)c1 | 6.30
17 | Nc1cccc(Nc2ncnc3c2ncn3Cc2ccc(F)cc2)c1 | 5.77
18 | COC(=O)c1ccc(Cn2cnc3c(Nc4cccc(N)c4)ncnc32)cc1 | 6.52
19 | Nc1cccc(Nc2ncnc3c2ncn3CCc2ccccc2)c1 | 5.64
20 | Nc1cccc(CCn2cnc3c(Nc4cccc(N)c4)ncnc32)c1 | 5.29
21 | Nc1cccc(Nc2ncnc3c2ncn3Cc2cccc(F)c2)c1 | 5.74
22 | Nc1cccc(Nc2ncnc3c2ncn3CCc2ccc3ccccc3c2)c1 | 4.90
23 | Nc1ccc(Cn2cnc3c(Nc4cccc(N)c4)ncnc32)cc1 | 6.70
24 | CC(c1cccc(F)c1)n1cnc2c(Nc3cccc(N)c3)ncnc21 (configuration not stated) | 6.70
25 | Nc1cccc(Nc2ncnc3c2ncn3CCc2cccc(F)c2)c1 | 6.30

The next lines start with the values.

Row | pIC50 | SMILES
26 | 4.89 | Nc1ccc(CCn2cnc3c(Nc4cccc(N)c4)nc(NC4CC4)nc32)cc1
27 | 5.22 | CC(C)(C)CNc1nc(Nc2cccc(N)c2)c2ncn(CCc3ccc(N)cc3)c2n1
28 | 5.05 | Nc1ccc(CCn2cnc3c(Nc4cccc(N)c4)nc(NC4CCCCC4)nc32)cc1
29 | 4.19 | Nc1ccc(CCn2cnc3c(Nc4cccc(N)c4)nc(NCCO)nc32)cc1
30 | 6.22 | Nc1ccc(CCn2cnc3c(Nc4cccc(N)c4)nc(NCC4CC4)nc32)cc1
31 | 4.89 | Nc1ccc(CCn2cnc3c(Nc4cccc(N)c4)nc(N)nc32)cc1
32 | 5.32 | Nc1ccc(CCn2cnc3c(Nc4cccc(N)c4)nc(NCCCCCCO)nc32)cc1
33 | 5.64 | Nc1ccc(CCn2cnc3c(Nc4cccc(N)c4)nc(NC4CCC4)nc32)cc1
34 | 4.85 | CC(Nc1nc(Nc2cccc(N)c2)c2ncn(CCc3ccc(N)cc3)c2n1)c1cccc(N)c1 (configuration not stated)
35 | 6.00 | Nc1ccc(CCn2cnc3c(Nc4cccc(N)c4)ncnc32)cc1
36 | 5.96 | CC(C)Nc1nc(Nc2cccc(N)c2)c2ncn(CCc3ccc(N)cc3)c2n1
37 | 5.74 | Nc1ccc(CCn2cnc3c(Nc4cccc(N)c4)nc(NCc4ccccc4)nc32)cc1
38 | 4.66 | CC(C)CNc1nc(Nc2cccc(N)c2)c2ncn(CCc3ccc(N)cc3)c2n1
39 | 6.70 | Nc1ccc(CCn2cnc3c(Nc4cccc(N)c4)nc(NC4CCCC4)nc32)cc1

species on record: Homo sapiens; experiment: as §3; how it was run: as §4

Row | SMILES | Activity
40 | Nc1ccc(CCn2cnc3c(Nc4cccc(F)c4)ncnc32)cc1 | inactive
41 | Nc1ccc(CCn2cnc3c(NCC4CCCNC4)ncnc32)cc1 (configuration not stated) | inactive
42 | Nc1ccc(CCn2cnc3c(NC4CCCC(N)C4)ncnc32)cc1 (configuration not stated) | inactive
43 | Nc1ccc(CCn2cnc3c(NC4CCNC4)ncnc32)cc1 (configuration not stated) | inactive
44 | COc1cccc(Nc2ncnc3c2ncn3CCc2ccc(N)cc2)c1 | inactive
45 | Nc1cccc(Nc2ncnc3c2ncn3CCc2ccc(O)cc2)c1 | inactive
46 | Nc1ccc(CCn2cnc3c(N4CCNCC4)ncnc32)cc1 | inactive

The next lines start with the values.

Row | Activity | SMILES
47 | inactive | NCCNc1nc(Nc2cccc(N)c2)c2ncn(CCc3ccc(N)cc3)c2n1
48 | inactive | Nc1ccc(CCn2cnc3c(Nc4cccc(N)c4)nc(F)nc32)cc1
49 | inactive | Nc1ccc(CCn2cnc3c(Nc4cccc(N)c4)nc(NCCCCO)nc32)cc1

test system: Rattus norvegicus; experiment: Reduction in synovitis damage in Freund's adjuvant-induced arthritis Lewis rat model at 50 mg/kg, po after 21 days relative to control; type: functional; design: scale not given: the % may be the effect or the level left

Row | SMILES | Activity [%]
50 | Nc1ccc(CCn2cnc3c(Nc4cccc(N)c4)ncnc32)cc1 | 30

test system: Mus musculus; experiment: Effect on oxazolone-induced delayed type hypersensitivity in mouse assessed as ear thickness at 50 mg/kg, iv after 14 days challenged with oxazolone on day 10; type: functional; how it was run: as §1

Row | SMILES | Activity [mm]
51 | CN(Cc1cnc2nc(N)nc(N)c2n1)c1ccc(C(=O)N[C@@H](CCC(=O)O)C(=O)O)cc1 [METHOTREXATE] | 0.46
52 | Nc1ccc(CCn2cnc3c(Nc4cccc(N)c4)ncnc32)cc1 | 0.56
